Source: ChEMBL document CHEMBL1828613, “Optimization of cellular activity of G9a inhibitors 7-aminoalkoxy-quinazolines” (J Med Chem, 2011)

How the values were obtained:
[1] = test system: MDA-MB-231; experiment: Cytotoxicity against human MDA-MB-231 cells assessed as cell viability after 48 hrs by MTT assay; format: functional, cell-based; details: MDA-MB-231, 48 h
[2] = molecular target: T1, Histone-lysine N-methyltransferase EHMT2 (Homo sapiens, UniProt Q96KQ7); experiment: Inhibition of G9a assessed as hydrolysis of S-adenosyl-L-homocysteine after 2 mins by SAHH-coupled fluorescence assay
T1 sequence (Q96KQ7 whole entry): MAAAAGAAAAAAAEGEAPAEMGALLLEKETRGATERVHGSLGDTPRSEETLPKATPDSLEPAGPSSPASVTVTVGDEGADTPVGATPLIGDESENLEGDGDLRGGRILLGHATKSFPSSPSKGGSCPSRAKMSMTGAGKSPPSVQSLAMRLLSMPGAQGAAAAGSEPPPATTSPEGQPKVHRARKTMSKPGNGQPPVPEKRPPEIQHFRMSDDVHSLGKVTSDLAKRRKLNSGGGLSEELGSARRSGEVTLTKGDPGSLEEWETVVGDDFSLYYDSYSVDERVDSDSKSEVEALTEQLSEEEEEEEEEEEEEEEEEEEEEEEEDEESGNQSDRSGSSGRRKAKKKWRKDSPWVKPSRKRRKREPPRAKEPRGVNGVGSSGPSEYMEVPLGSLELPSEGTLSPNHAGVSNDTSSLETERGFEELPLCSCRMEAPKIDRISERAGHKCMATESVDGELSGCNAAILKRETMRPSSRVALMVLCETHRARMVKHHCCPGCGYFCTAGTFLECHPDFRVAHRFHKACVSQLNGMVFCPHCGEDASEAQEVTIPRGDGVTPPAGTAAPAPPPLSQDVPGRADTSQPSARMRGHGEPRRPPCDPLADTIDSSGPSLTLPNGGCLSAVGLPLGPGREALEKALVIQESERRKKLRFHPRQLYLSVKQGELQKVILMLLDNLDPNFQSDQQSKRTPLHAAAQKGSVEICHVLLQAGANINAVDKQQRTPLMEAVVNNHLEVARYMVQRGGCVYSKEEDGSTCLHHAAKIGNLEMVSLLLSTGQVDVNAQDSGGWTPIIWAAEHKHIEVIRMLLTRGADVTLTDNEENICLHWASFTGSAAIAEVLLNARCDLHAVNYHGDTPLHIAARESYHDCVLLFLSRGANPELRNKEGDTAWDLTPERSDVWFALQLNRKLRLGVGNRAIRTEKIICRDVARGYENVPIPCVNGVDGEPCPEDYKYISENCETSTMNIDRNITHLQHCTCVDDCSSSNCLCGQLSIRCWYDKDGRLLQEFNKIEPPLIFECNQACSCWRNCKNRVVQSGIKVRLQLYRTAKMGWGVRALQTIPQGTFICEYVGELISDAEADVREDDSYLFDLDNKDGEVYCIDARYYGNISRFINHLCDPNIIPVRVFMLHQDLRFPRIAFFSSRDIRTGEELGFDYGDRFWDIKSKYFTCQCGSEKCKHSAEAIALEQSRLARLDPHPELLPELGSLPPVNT

[3] = molecular target: T1, Histone-lysine N-methyltransferase EHMT2; experiment: Inhibition of G9a in human MDA-MB-231 cells assessed as reduction of H3K9me2 after 48 hrs by In-Cell Western assay; format: cell-based
Procedure, shortened: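 In-Cell Western: MDA-MB-231 cells grown in RPMI/10% FBS were seeded at 5–10 thousand per well and treated 48 h across a concentration series. Cells were fixed in 2% formaldehyde, blocked in 1% BSA, and stained with H3K9me2 antibody (1/800, 2 h), then IR800 secondary plus DRAQ5. Three wells were stained and one kept as background. The 800 nm signal was normalized to background and DRAQ5 and expressed as % control. IC50 from a sigmoidal variable-slope fit, averaging at least duplicate runs.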

[4] = Ratio of EC50 for human MDA-MB-231 cells to IC50 for G9a in human MDA-MB-231 cells
Procedure, shortened: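 ICW used DRAQ5-normalized H3K9me2 immunofluorescence. MTT was read at 570 nm corrected at 650 nm. Each value was a sigmoidal variable-slope fit averaged over at least duplicate runs.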

[5] = molecular target: T1, Histone-lysine N-methyltransferase EHMT2; experiment: Inhibition of G9a in human MCF7 cells assessed as reduction of H3K9me2 after 48 hrs by In-Cell Western assay; format: cell-based
[6] = molecular target: T1, Histone-lysine N-methyltransferase EHMT2; experiment: Inhibition of G9a in human PC3 cells assessed as reduction of H3K9me2 after 48 hrs by In-Cell Western assay; format: cell-based, PC-3
[7] = molecular target: T1, Histone-lysine N-methyltransferase EHMT2; experiment: Inhibition of G9a in human 22Rv1 cells assessed as reduction of H3K9me2 after 48 hrs by In-Cell Western assay; format: cell-based, CWR22R
[8] = molecular target: T1, Histone-lysine N-methyltransferase EHMT2; experiment: Inhibition of G9a in human HCT116 cells assessed as reduction of H3K9me2 after 48 hrs by In-Cell Western assay; format: cell-based, HCT-116
[9] = molecular target: T1, Histone-lysine N-methyltransferase EHMT2; experiment: Inhibition of G9a in p53-deficient human HCT116 cells assessed as reduction of H3K9me2 after 48 hrs by In-Cell Western assay; format: cell-based, HCT-116
[10] = molecular target: T1, Histone-lysine N-methyltransferase EHMT2; experiment: Inhibition of G9a in human IMR90 cells assessed as reduction of H3K9me2 after 48 hrs by In-Cell Western assay; format: cell-based, IMR-90
[11] = Cytotoxicity against human […] assessed as cell viability after 48 hrs by MTT assay; format: functional, cell-based
Procedure, shortened: (§1)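 MTT viability read after 48 h inhibitor exposure. Culture media were alphaMEM + 10% FBS for 22RV1, DMEM + 10% FBS for IMR90 and MCF7, and RPMI + 10% FBS for PC3. Medium was replaced with phenol-red-free DMEM 10% FBS containing 1 mg/ml MTT for 1–2 h. Formazan was dissolved in acidified isopropanol/1% Triton and read at 570 nm minus 650 nm. EC50 came from a sigmoidal variable-slope fit, averaging at least duplicate runs.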

[12] = test system: PC-3; experiment: Cytotoxicity against human PC3 cells assessed as cell viability after 48 hrs by MTT assay; format: functional, cell-based; details: PC-3, 48 h; procedure, shortened: as §1
[13] = test system: CWR22R; experiment: Cytotoxicity against human 22Rv1 cells assessed as cell viability after 48 hrs by MTT assay; format: functional, cell-based; details: 22Rv1, 48 h; procedure, shortened: as §1
[14] = test system: IMR-90; experiment: Cytotoxicity against human IMR90 cells assessed as cell viability after 48 hrs by MTT assay; format: cell-based; details: IMR-90, 48 h; procedure, shortened: as §1

Row | Compound | EC50 [1] | IC50 [2] | IC50 [3] | Ratio [4] | further results
1 | COc1cc2c(NC3CCN(C)CC3)nc(N3CCCN(C)CC3)nc2cc1OCCCN(C)C | 34000 nM |  |  |  | 
2 | COc1cc2c(NC3CCN(C(C)C)CC3)nc(N3CCCCCC3)nc2cc1OCCCN1CCCCC1 | 6600 nM | 31 nM | 240 nM |  | 
3 | COc1cc2c(NC3CCN(C)CC3)nc(N3CCCN(C)CC3)nc2cc1OCCCN1CCCC1 | 15000 nM |  |  |  | 
4 | COc1cc2c(NC3CCN(C(C)C)CC3)nc(N3CCCN(C(C)C)CC3)nc2cc1OCCCN1CCCC1 | 4500 nM | 2 nM | 340 nM | 13 | 
5 | COc1cc2c(NC3CCN(C(C)C)CC3)nc(C3CCCCC3)nc2cc1OCCCN1CCCCC1 | 7600 nM | 110 nM | 260 nM |  | 
6 | COc1cc2c(NC3CCN(C(C)C)CC3)nc(N3CCCCCC3)nc2cc1OCCCN1CCCC1 | 5700 nM | 20 nM | 100 nM | 57 | 
7 | COc1cc2c(NC3CCN(C(C)C)CC3)nc(N3CCCN(C4CCCCC4)CC3)nc2cc1OCCCN1CCCC1 | 730 nM | 22 nM | 100 nM | 7 | 
8 | COc1cc2c(NC3CCN(C)CC3)nc(N3CCCN(C)CC3)nc2cc1OCCCN1CCCCC1 | 12000 nM |  |  |  | 
9 | COc1cc2c(NC3CCN(C(C)C)CC3)nc(N3CCCN(c4ccccc4)CC3)nc2cc1OCCCN1CCCC1 | 2100 nM | 10 nM | 220 nM | 10 | 
10 | COc1cc2c(NC3CCN(C4CCCCC4)CC3)nc(N3CCCN(C)CC3)nc2cc1OCCCN1CCCCC1 | 2900 nM | 11 nM | 56 nM |  | 
11 | COc1cc2c(NC3CCN(C(C)C)CC3)nc(N3CCCN(CC4CCCCC4)CC3)nc2cc1OCCCN1CCCC1 | 760 nM |  | 93 nM | 8 | 
12 | COc1cc2c(NC3CCN(CC4CCCCC4)CC3)nc(N3CCCN(C(C)C)CC3)nc2cc1OCCCN1CCCCC1 | 2800 nM | 4 nM | 25 nM |  | IC50 [5]: 18 nM; IC50 [6]: 26 nM; IC50 [7]: 24 nM; IC50 [8]: 51 nM; IC50 [9]: 72 nM; IC50 [10]: 46 nM
13 | COc1cc2c(NC3CCN(C(C)C)CC3)nc(N3CCCN(Cc4ccccc4)CC3)nc2cc1OCCCN1CCCC1 | 600 nM | 9 nM | 58 nM | 10 | 
14 | COc1cc2c(NC3CCN(C)CC3)nc(N3CCCN(C)CC3)nc2cc1OCCOCCN(C)C | > 40000 nM |  | 11000 nM |  | 
15 | COc1cc2c(NC3CCN(C(C)C)CC3)nc(N3CCCCC3)nc2cc1OCCCN1CCCC1 | 7000 nM | 16 nM | 150 nM | 47 | 
16 | COc1cc2c(NC3CCN(C(C)C)CC3)nc(C3CCCCC3)nc2cc1OCCOCCN(C)C | 13000 nM | 21 nM | 180 nM |  | 
17 | CCN1CCCN(c2nc(NC3CCN(C(C)C)CC3)c3cc(OC)c(OCCCN4CCCC4)cc3n2)CC1 | 1700 nM |  | 470 nM | 4 | 
18 | COc1cc2c(NC3CCN(C(C)C)CC3)nc(N3CCCN(C)CC3)nc2cc1OCCCN1CCCC1 | 1400 nM | 10 nM | 520 nM | 3 | 
19 | COc1cc2c(NC3CCN(C(C)C)CC3)nc(C3CCCCC3)nc2cc1OCCCN1CCCC1 |  |  |  |  | EC50 [11]: 7600 nM; EC50 [12]: 14000 nM; EC50 [13]: 4500 nM; EC50 [14]: 2300 nM
20 | COc1cc2c(NC3CCN(C(C)C)CC3)nc(N3CCCN(C(C)C)CC3)nc2cc1OCCCN1CCCCC1 | 4100 nM | 8 nM | 54 nM |  | 
